Our source for the Activity, hemolysis and IC50 values is ChEMBL document CHEMBL4368887, “Synthesis and X-ray study of dispiro 8-nitroquinolone analogues and their cytotoxic properties against human cervical cancer HeLa cells” (Medchemcomm, 2019).

The source made the active and inactive calls. No cut-off for these calls is given here.

In data set [1] the test system is HeLa. Put plainly: Induction of apoptosis in human HeLa cells assessed as chromatin condensation at IC50 by DAPI staining-based fluorescence microscopic analysis. It counts as functional, cell-based. The method, boiled down: (§1)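 Cells at 1×10^5 per coverslip exposed at IC50 concentration. Fixed in methanol:acetic acid 3:1 v/v, stained with DAPI 5 µg/mL for 20 min. Nuclear morphology viewed by fluorescence microscopy with a […].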

In data set [2] the test system is HeLa. Briefly: Induction of morphological changes in human HeLa cells assessed as cell shrinkage at IC50 after 24 hrs by phase contrast microscopic analysis. The format is functional, cell-based. Summed up:
(§2)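 HeLa cells in DMEM with 10% FBS at 37°C, 5% CO2. […] Morphology compared with untreated cells under phase contrast microscope.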

The test system of data set [3] is HeLa. Briefly: Induction of apoptosis in human HeLa cells assessed as cytoplasmic shrinkage at IC50 by DAPI staining-based fluorescence microscopic analysis. It counts as functional, cell-based. Summed up:
as §1

Data set [4] is described as follows: Induction of hemolysis in human erythrocytes at IC50 by standard optical density assay relative to control. The format is cell-based, Erythrocyte. The conditions noted are these: read-out: Activity. Summed up:
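Donor blood diluted in saline; RBCs spun down at 3000 rpm for 10 min and washed three times. Mixed with compound at a range of concentrations and incubated at 37°C in 5% CO2. Spun at 3000 rpm for 5 min, supernatant OD read at 570 nm. Hemolysis % calculated against saline (0%) and distilled water (100%) controls.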

The subject of data set [5] is HeLa. Put plainly: Induction of apoptosis in human HeLa cells assessed as apoptotic body formation at IC50 by DAPI staining-based fluorescence microscopic analysis. The format is functional, cell-based. Summed up:
as §1

Data set [6] relates to HeLa. Put plainly: Induction of morphological changes in human HeLa cells assessed as disintegrated membrane at IC50 after 24 hrs by phase contrast microscopic analysis. The format is functional, cell-based. The method, boiled down:
as §2

Data set [7] concerns HeLa. Briefly: Induction of morphological changes in human HeLa cells assessed as detached cells at IC50 after 24 hrs by phase contrast microscopic analysis. The format is functional, cell-based. Summed up:
as §2

In data set [8] the test system is HeLa. Put plainly: Induction of morphological changes in human HeLa cells assessed as swollen cells at IC50 after 24 hrs by phase contrast microscopic analysis. The format is functional, cell-based. The method, boiled down:
as §2

The subject of data set [9] is HeLa. Put plainly: Cytotoxicity against human HeLa cells after 72 hrs by MTT assay. The format is functional, cell-based. Summed up:
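HeLa cells in DMEM with 4 mM L-glutamine, penicillin, streptomycin and 10% FBS. Seeded at 4000 cells/well, settled 24 h, then given serially diluted compound for 72 h at 37°C in 5% CO2. MTT in IMDM for 4 h, acidified ethanol lysis 15 min, A570 with 690 nm background. IC50 is 50% absorbance of untreated wells; three experiments in triplicate.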
For orientation: Formazan colour is commonly taken as a measure of viable cells.

In data set [10] the test system is HeLa. Briefly: Induction of morphological changes in human HeLa cells assessed as rounded cells at IC50 after 24 hrs by phase contrast microscopic analysis. It counts as functional, cell-based. Summed up: as §2
Data set [11] relates to HeLa. Briefly: Induction of apoptosis in human HeLa cells assessed as nuclear shrinkage at IC50 by DAPI staining-based fluorescence microscopic analysis. The format is functional, cell-based. The method, boiled down:
as §1

Data set [12] deals with HeLa. Briefly: Induction of ROS generation in human HeLa cells at IC50 after 3 hrs by DCFH-DA dye-based flow cytometric analysis. The format is functional, cell-based. Summed up: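 Harvested, washed twice in PBS, then 5 µM DCFH-DA (final) in DMEM for 10 min at 37°C. Flow cytometry at ex 485 / em 530 nm on 20000 cells per sample. Output is % of cells with DCF green fluorescence.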
A general note: A flow cytometer gives signals particle by particle.

Data set [13] concerns HeLa. Put plainly: Induction of apoptosis in human HeLa cells assessed as viable cells level at IC50 after 48 hrs by Annexin V-FITC/propidium iodide staining based flow cytometric analysis (reference value: 77.09%). It counts as functional.
Data set [14] concerns HeLa. Put plainly: Induction of apoptosis in human HeLa cells assessed as early apoptotic cells level at IC50 after 48 hrs by Annexin V-FITC/propidium iodide staining based flow cytometric analysis (reference value: 0%). It counts as functional.
Data set [15] relates to HeLa. Briefly: Induction of apoptosis in human HeLa cells assessed as increase in caspase3 levels at IC50 after 24 hrs by Western blot analysis. The format is functional, cell-based. The method, boiled down: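 Extracts of treated cells quantified by Bradford assay. 50 μg protein run on 12% SDS-PAGE and transferred to nitrocellulose. Blocked in 5% skim milk in PBS for 1 h at room temperature, primary antibody overnight, goat anti-mouse 1:2000. Three independent experiments in triplicate.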

Data set [16] concerns HeLa. Briefly: Induction of apoptosis in human HeLa cells assessed as late apoptotic cells level at IC50 after 48 hrs by Annexin V-FITC/propidium iodide staining based flow cytometric analysis (reference value: %). The format is functional.
Data set [17] has as its system HeLa. Briefly: Induction of apoptosis in human HeLa cells assessed as necrotic cells level at IC50 after 48 hrs by Annexin V-FITC/propidium iodide staining based flow cytometric analysis (reference value: %). It counts as functional.
Data set [18] deals with HeLa. Put plainly: Induction of apoptosis in human HeLa cells at IC50 after 48 hrs by Annexin V-FITC/propidium iodide staining based flow cytometric analysis (reference value: 100%). The format is functional.

As to `O=C1c2cccc([N+](=O)[O-])c2NC[C@@]12[C@H](c1ccc(Br)cc1)[C@@H](c1ccccc1)N[C@]21C(=O)Nc2ccc(Cl)cc21`, the outcome in the data set on HeLa [1], in the data set with HeLa [2], in the data set with HeLa [3], with HeLa [5], in the data set with HeLa [6] and in the data set with HeLa [7] was Active. Moreover, the outcome with HeLa [8], in the data set with HeLa [10], in the data set on HeLa [11] and in the data set with HeLa [12] was Active. In [4], the hemolysis was less than 7%. Besides, the Activity result in the data set on HeLa [9] is “Dose-dependent effect”. Also, the IC50 with HeLa [9] worked out at 21 µM.
As to `O=C1c2cccc([N+](=O)[O-])c2NC[C@@]12[C@H](c1ccc(F)cc1)[C@@H](c1ccccc1)N[C@]21C(=O)Nc2ccc(Br)cc21`, in the data set with HeLa [9], the Activity result is “Dose-dependent effect” and the concentration for half-maximal inhibition (IC50) was 26 µM.
For `O=C1c2cccc([N+](=O)[O-])c2NC[C@@]12[C@H](c1ccc(Cl)cc1)[C@@H](c1ccccc1)N[C@]21C(=O)Nc2ccc(F)cc21`, in that order: “Dose-dependent effect” and 25 µM.
With `O=C1c2cccc([N+](=O)[O-])c2NC[C@@]12[C@H](c1ccc(Cl)cc1)[C@@H](c1ccccc1)N[C@]21C(=O)Nc2ccc(Cl)cc21`, the result with HeLa [1], in the data set on HeLa [2], in the data set with HeLa [3], in the data set with HeLa [5], with HeLa [6] and with HeLa [7] was Active. Moreover, the result in the data set with HeLa [8], with HeLa [10], in the data set on HeLa [11] and in the data set with HeLa [12] was Active. The hemolysis in data set [4] is less than 7%. Besides, in the data set with HeLa [9], the Activity result is “Dose-dependent effect”. In the data set with HeLa [9], 18 µM corresponded to half-maximal inhibition (IC50).
Regarding `O=C1c2cccc([N+](=O)[O-])c2NC[C@@]12[C@H](c1ccc(Br)cc1)[C@@H](c1ccccc1)N[C@]21C(=O)Nc2ccc(Br)cc21`, in the data set with HeLa [9], the Activity entry is “Dose-dependent effect” and the IC50 amounted to 25 µM.
As to `COc1ccc([C@@H]2[C@@H](c3ccccc3)N[C@]3(C(=O)Nc4ccc(Cl)cc43)[C@]23CNc2c(cccc2[N+](=O)[O-])C3=O)cc1`, the outcome in the data set with HeLa [1], in the data set on HeLa [2], in the data set with HeLa [3], in the data set on HeLa [5], in the data set on HeLa [15] and with HeLa [6] was Active. The outcome in the data set on HeLa [7], with HeLa [8], in the data set on HeLa [10], in the data set with HeLa [11] and in the data set with HeLa [12] was Active. For the same compound, the Activity is 2.44% with HeLa [13]; 85.33% with HeLa [14]; 1.42% in the data set on HeLa [16]; “Dose-dependent effect” with HeLa [9]; 0% in the data set with HeLa [17]; 95.68% in the data set with HeLa [18]. Besides, the hemolysis in data set [4] is less than 7%. In addition, in the data set with HeLa [9], the IC50 was found to be 16 µM.
For `COc1ccc([C@@H]2[C@@H](c3ccccc3)N[C@]3(C(=O)Nc4ccc(F)cc43)[C@]23CNc2c(cccc2[N+](=O)[O-])C3=O)cc1`, in the data set on HeLa [9], the Activity entry was “Dose-dependent effect” and the IC50 turned out to be 24 µM.
For `COc1cccc2c1C(=O)c1c(O)c3c(c(O)c1C2=O)C[C@@](O)(C(=O)CO)C[C@@H]3O[C@H]1C[C@H](N)[C@H](O)[C@H](C)O1` [DOXORUBICIN], in that order: “Dose-dependent effect” and 14 µM.
The matching figures for `O=C1c2cccc([N+](=O)[O-])c2NC[C@@]12[C@H](c1ccc(F)cc1)[C@@H](c1ccccc1)N[C@]21C(=O)Nc2ccc(Cl)cc21`: “Dose-dependent effect” and 27 µM.
`O=C1c2cccc([N+](=O)[O-])c2NC[C@@]12[C@H](c1ccc(Br)cc1)[C@@H](c1ccccc1)N[C@]21C(=O)Nc2ccc(F)cc21`: in the data set on HeLa [9], the Activity result is “Dose-dependent effect” and the IC50 was 26 µM.
As to `COc1ccc([C@@H]2[C@@H](c3ccccc3)N[C@]3(C(=O)Nc4ccc(Br)cc43)[C@]23CNc2c(cccc2[N+](=O)[O-])C3=O)cc1`, the outcome in the data set on HeLa [1], in the data set on HeLa [2], in the data set with HeLa [3], in the data set with HeLa [5], in the data set on HeLa [6] and in the data set with HeLa [7] was Active. Further, the result in the data set with HeLa [8], in the data set with HeLa [10], in the data set on HeLa [11] and in the data set with HeLa [12] was Active. The hemolysis in data set [4] was less than 7%. Further, the Activity entry with HeLa [9] is “Dose-dependent effect”. The same compound registered a half-maximal inhibitory concentration (IC50) with HeLa [9] of 19 µM.
With `O=C1c2cccc([N+](=O)[O-])c2NC[C@@]12[C@H](c1ccc(Cl)cc1)[C@@H](c1ccccc1)N[C@]21C(=O)Nc2ccc(Br)cc21`, the outcome in the data set with HeLa [1], in the data set on HeLa [2], with HeLa [3], in the data set on HeLa [5], in the data set with HeLa [6] and in the data set with HeLa [7] was Active. Also, the result in the data set with HeLa [8], in the data set on HeLa [10], in the data set with HeLa [11] and with HeLa [12] was Active. In addition, in data set [4], the hemolysis was less than 7%. For the same compound, the Activity result with HeLa [9] is “Dose-dependent effect”. In the data set on HeLa [9], this compound showed an IC50 of 23 µM.
For the compound `O=C1c2cccc([N+](=O)[O-])c2NC[C@@]12[C@H](c1ccc(F)cc1)[C@@H](c1ccccc1)N[C@]21C(=O)Nc2ccc(F)cc21`, in the data set on HeLa [9], the Activity result was “Dose-dependent effect” and the IC50 was 20 µM.

As a reminder, the IC50 is the concentration needed to halve the response being measured. A high value points to weaker potency.
